This is a sample that favours compounds with a hit; in the whole collection about 1.2% have one here.
PMI act: phosphomannose isomerase (human) activation. P34949. purified human PMI, coupled resazurin fluorescence, 20 min; active compounds read high; 1 = vehicle control, 0 substrate-free wells. activation factor at 20 µM. actives 0.005% (n = 190,000);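 active = activation factor of 2 or more at 20 µM, relative to plate controls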
Target sequence (P34949 whole entry, looked up): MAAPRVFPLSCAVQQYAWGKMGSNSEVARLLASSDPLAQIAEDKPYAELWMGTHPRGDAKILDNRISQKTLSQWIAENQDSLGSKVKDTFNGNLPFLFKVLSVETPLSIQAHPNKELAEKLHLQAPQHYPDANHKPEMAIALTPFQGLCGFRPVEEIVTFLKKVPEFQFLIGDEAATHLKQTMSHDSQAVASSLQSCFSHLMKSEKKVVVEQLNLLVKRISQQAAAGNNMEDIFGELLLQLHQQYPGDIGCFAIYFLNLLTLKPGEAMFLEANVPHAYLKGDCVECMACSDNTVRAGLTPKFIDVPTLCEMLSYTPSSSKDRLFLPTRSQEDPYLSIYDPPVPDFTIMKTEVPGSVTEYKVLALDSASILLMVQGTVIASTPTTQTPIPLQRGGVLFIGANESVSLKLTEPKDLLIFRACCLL
PMI act satM6P: activators of human phosphomannose isomerase at near-saturating mannose 6-phosphate | P34949 | coupled PMI enzyme assay, resazurin fluorescence, 20 min; active compounds read high; 1 = untreated enzyme, 0 = substrate-free blank | activation factor at 20 µM | actives 0.34% (n = 190,000);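 active = activation factor of 2 or more at 20 µM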
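Test system: human phosphomannose isomerase with PGI, G6PDH, diaphorase coupling enzymes; Amount: PMI at 15 ng/mL final; Reagent: Mannose-6-phosphate 1.0 mM (near-saturating) plus 0.22 mM NADP+; Timing: 20 min, room temperature; Technique: resorufin fluorescence at Ex 544/Em 590 nm; Dosing: 20 µM single dose.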
Redox H2O2 prof: compounds producing H2O2 with reducing agent – biochemical, NIH compound library profiling, artefact control for MLSCN library redox annotation, primary screen | DTT-dependent redox cycling H2O2, phenol red/HRP absorbance; 100% = 100 µM peroxide control, 0% = buffer | actives 0.03% (n = 200,000) | activation, % at 10 µM;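 active = activation of at least 50% relative to the plate's high and low controls in the primary single-dose screen; inactive = activation below 50%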;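 also: compound incubated with DTT at 0.8 mM final as the reducing agent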
Diaph act CS: diaphorase activation or chemical reduction counter-screen; Diaphorase/resazurin coupled assay, resorufin fluorescence, 16 min; active compounds read high; 1 = vehicle wells, 0 = NADH-free wells; activation factor at 20 µM; actives 0.005% (n = 190,000); AID 1229;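 active = diaphorase activity raised at least twofold by the compound at 20 µM; inactive = activation factor below 2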
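Material: purified diaphorase enzyme from Clostridium kluyveri / Medium: HEPES pH 7.4 buffer with MgCl2 and Tween 20 / Schedule: enzyme reaction of 16 min at room temperature / Measured by: resorufin fluorescence, excitation 544 nm, emission 590 nm / Evaluation: rise in resorufin formation, marking diaphorase activation or chemical reduction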
p47phox inh: inhibitors of human p47phox binding; P14598; p47phox/p22phox peptide binding, fluorescence polarization, 2 h; inhibition, % at 24.7 µM; actives 0.53% (n = 220,000); AID 1274;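 active = inhibition above about 30%, limit read from the data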;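 also: 0% = p47phox with labelled peptide and 100% = labelled peptide alone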
HMGR II inh: E. faecalis class II HMG-CoA reductase inhibition; purified E. faecalis HMGR, NADPH absorbance 340 nm kinetic; inhibition, % at 10 µM; actives 0.41% (n = 190,000); AID 1066;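 active = inhibition above a set limit, the median over all tested compounds plus 3 SD, cut at about 9.5% in these data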;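 also: enzyme runs in reverse so mevalonate oxidation gives rising NADPH absorbance; 0% = complete reaction with DMSO and 100% = background rate lacking mevalonate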
* = called active by the depositor; nt = not tested or not shown.

SMILES	PMI act	PMI act satM6P	Redox H2O2 prof	Diaph act CS	p47phox inh	HMGR II inh
CCOC(=O)C1=C(C)NC(=O)C1CC(=O)Nc1ccccc1 (stereo not given)	2.1*	3*	1	1.4	-10	-2
Cc1c(O)ccc(/C(Cc2ccc3ccccc3n2)=N\O)c1O	1	1	-4	1.1	-11	2
CN1CCN(S(=O)(=O)c2ccc(N3CCN(S(=O)(=O)/C=C/c4ccccc4)CC3)nc2)CC1	1	1	7	1	40*	2
Cn1c(OCc2cccnc2)nc2c1c(=O)n(Cc1ccc(Br)cc1)c(=O)n2C	0.9	0.9	0	0.8	-6	14*
COc1ccc(CN2C(=O)[C@@H]3C(c4ccccc4Cl)=NO[C@@H]3C2=O)cc1	1	1	1	0.9	7	11*
CC#CCN(CC#CC)S(=O)(=O)c1ccc(S(=O)(=O)N2CCOCC2)cc1	1	0.9	1	0.8	194*	1
CCCCn1c(=O)c2ccccc2c2ccccc2c1=O	0.9	0.9	3	0.8	3	32*
Cn1c(=O)cc2c3c(c(N4CCCCC4)ccc31)C(=O)c1ccccc1-2	nt	nt	nt	nt	34*	nt
CCOc1ccc(N(CC(=O)NCC2CCCO2)C(=O)CCC(=O)Nc2nccs2)cc1 (stereo not given)	1	1	-1	0.9	-13	0
CCOCCCNC(=S)NCCCNc1nc2ccc(C)cc2cc1C#N	1.6	2.1*	0	0.8	-4	-2
CC(NC(=O)CSc1nc2ccc(N)cc2s1)c1ccccc1 (stereo not given)	1	0.7	0	0.8	-6	-2
CCCCN(CC)S(=O)(=O)c1ccc(C(=O)N(CCCN(C)C)c2nc3cc(C)cc(C)c3s2)cc1	0.9	1	-1	1.2	36*	-2
COc1ccc(C(=O)N2CCC(C(=O)Nc3ccccc3C)CC2)cc1OC	1	1	0	1.1	-9	10*
CC(C)OC(=O)c1cccnc1N1CCN(c2cccc(Cl)c2)CC1	0.8	0.9	-2	0.8	-1	-5
COc1cccc(C(=O)/C(C#N)=N/Nc2cccc(-c3ccnc(C)n3)c2)c1	nt	nt	nt	nt	-14	nt
CCN1C(=O)/C(=C\C=C\c2ccccc2[N+](=O)[O-])SC1=S	1.2	1	0	0.9	-13	18*
O=C(CSc1nnc(Cc2ccccc2)n1-c1ccc(F)cc1)N1CCOCC1	1	1	0	1	-4	1
O=C(CSc1nc(C2CCCCC2)n(-c2ccccc2)n1)NCC(F)(F)F	0.9	1	-1	0.9	41*	-7
Cc1cccc2c(=O)cc(C(F)(F)F)[nH]c12	nt	nt	nt	nt	-4	nt
CCOCCCNC(=S)NCCNc1nc2ccc(C)cc2cc1C#N	1.5	2*	0	0.8	-9	0
CC(NC(=O)CSc1ncccc1C(=O)O)C1CC2CCC1C2 (stereo not given)	nt	nt	nt	nt	-7	nt
Cn1c(O)c(N=NC(=O)c2cc(-c3cccs3)nc3ccccc23)c2ccccc21	1	0.9	-1	0.8	-12	2
O=C(O)c1ccccc1C(=O)NCCc1c(C(=O)O)[nH]c2ccc(Cl)cc12	nt	nt	nt	nt	0	nt
CC1(C)Cc2c(sc(NC(=O)COc3cccc4ccccc34)c2C#N)C(C)(C)N1	nt	nt	nt	nt	51*	nt
CCOc1ccc(OCC)c(S(=O)(=O)NCc2ccc3c(c2)OCO3)c1	0.9	0.9	-2	0.8	66*	-7
CCn1c(-c2ccccc2O)n[nH]c1=S	0.9	0.9	2	0.7	33*	-2
COc1cc(/C=C/C(=O)O)cc(S(=O)(=O)NCCCO)c1OC	1	1	-4	1	-5	-8

High-throughput results from PubChem BioAssay.
